Results: ChEMBL document CHEMBL1127682, “Resolution, absolute stereochemistry, and pharmacology of the S-(+)- and R-(-)-isomers of the apparent partial AMPA receptor agonist (R,S)-2-amino-3-(3-hydroxy-5-phenylisoxazol-4-yl)propionic acid [(R,S)-APPA]” (J Med Chem, 1994)

Assays:
[1] = target: T1, Glutamate receptor ionotropic, AMPA (Rattus norvegicus, UniProt P19490+P19491+P19492+P19493); test: Compound was evaluated for the antagonist activity on AMPA receptor in rat cortical wedge preparation; format: functional
[2] = target: Glutamate receptor ionotropic, NMDA 1 (Rattus norvegicus, UniProt P35439); test: Compound was evaluated for the inhibition of binding of [3H]glycine to NMDA receptor
Glutamate NMDA receptor [3] = test: Compound was evaluated for the inhibition of binding of [3H]- MK-801 to NMDA receptor; format: protein-complex assay
[4] = target: Glutamate receptor ionotropic, kainate; test: Compound was evaluated for the inhibition of binding of [3H]-Kainic acid to kianic acid receptor; format: protein-complex assay
Glutamate NMDA receptor [5] = test: Compound was evaluated for the inhibition of binding of [3H]- CPP to NMDA receptor; format: protein-complex assay
[6] = target: T1, Glutamate receptor ionotropic, AMPA; test: Compound was evaluated for the inhibition of binding of [3H]AMPA to the AMPA receptor; format: protein-complex assay
[7] = target: T1, Glutamate receptor ionotropic, AMPA; test: Compound was evaluated for the agonist activity on AMPA receptor in rat cortical wedge preparation; format: functional
Rattus norvegicus = species: Rattus norvegicus; test: The compound was evaluated for agonist sensitivity to antagonist NBQX; format: functional
Outline: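 Rat cortical wedges (500-μm, cortex plus corpus callosum) superfused with Mg2+- and Ca2+-free oxygenated Krebs buffer at room temperature; agonist depolarization concentration-response curves recorded with and without 0.5 μM NBQX; pKi calculated from the parallel shift; means ± SEM of at least three experiments.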

SMILES: N[C@H](Cc1c(O)noc1-c1ccccc1)C(=O)O
- Ki [1]: 286 µM
- IC50 [2]: > 100 µM
- IC50 (Glutamate NMDA receptor [3]): > 100 µM
- IC50 [4]: > 100 µM
- IC50 (Glutamate NMDA receptor [5]): > 100 µM
- IC50 [6]: > 100 µM

SMILES: N[C@@H](Cc1c(O)noc1-c1ccccc1)C(=O)O
- IC50 [2]: > 100 µM
- IC50 (Glutamate NMDA receptor [3]): > 100 µM
- IC50 [4]: > 100 µM
- IC50 (Glutamate NMDA receptor [5]): > 100 µM
- EC50 [7]: 230 µM
- Log Ki (Rattus norvegicus): -6.3
- IC50 [6]: 6 µM

SMILES: NC(Cc1c(O)noc1-c1ccccc1)C(=O)O (racemic)
- IC50 [2]: > 100 µM
- IC50 (Glutamate NMDA receptor [3]): > 100 µM
- IC50 [4]: > 100 µM
- IC50 (Glutamate NMDA receptor [5]): > 100 µM
- EC50 [7]: 385 µM
- IC50 [6]: 35 µM

SMILES: Cc1onc(O)c1CC(N)C(=O)O (racemic) [(R,S)-AMPA]
- Log Ki (Rattus norvegicus): -6.56

SMILES: C=C(C)[C@H]1CN[C@H](C(=O)O)[C@H]1CC(=O)O [KAINIC ACID]
- IC50 [2]: > 100 µM
- IC50 (Glutamate NMDA receptor [3]): > 100 µM
- IC50 (Glutamate NMDA receptor [5]): > 100 µM
- Log Ki (Rattus norvegicus): -5.42
